Source: ChEMBL document CHEMBL1154352, “Toll-like receptor 7 selective synthetic oligoribonucleotide agonists: synthesis and structure-activity relationship studies” (J Med Chem, 2009)
Activity calls are given as the source filed them. The calls are words filed in the database; no cut-off is given here.

Assays:
[1] = target: T1, Toll-like receptor 7 (Homo sapiens) (UniProt Q9NYK1); assay: Activation of human TLR7 expressed in HEK293XL assessed as induction of NF-kappaB activity by reporter gene assay
T1 sequence (whole entry): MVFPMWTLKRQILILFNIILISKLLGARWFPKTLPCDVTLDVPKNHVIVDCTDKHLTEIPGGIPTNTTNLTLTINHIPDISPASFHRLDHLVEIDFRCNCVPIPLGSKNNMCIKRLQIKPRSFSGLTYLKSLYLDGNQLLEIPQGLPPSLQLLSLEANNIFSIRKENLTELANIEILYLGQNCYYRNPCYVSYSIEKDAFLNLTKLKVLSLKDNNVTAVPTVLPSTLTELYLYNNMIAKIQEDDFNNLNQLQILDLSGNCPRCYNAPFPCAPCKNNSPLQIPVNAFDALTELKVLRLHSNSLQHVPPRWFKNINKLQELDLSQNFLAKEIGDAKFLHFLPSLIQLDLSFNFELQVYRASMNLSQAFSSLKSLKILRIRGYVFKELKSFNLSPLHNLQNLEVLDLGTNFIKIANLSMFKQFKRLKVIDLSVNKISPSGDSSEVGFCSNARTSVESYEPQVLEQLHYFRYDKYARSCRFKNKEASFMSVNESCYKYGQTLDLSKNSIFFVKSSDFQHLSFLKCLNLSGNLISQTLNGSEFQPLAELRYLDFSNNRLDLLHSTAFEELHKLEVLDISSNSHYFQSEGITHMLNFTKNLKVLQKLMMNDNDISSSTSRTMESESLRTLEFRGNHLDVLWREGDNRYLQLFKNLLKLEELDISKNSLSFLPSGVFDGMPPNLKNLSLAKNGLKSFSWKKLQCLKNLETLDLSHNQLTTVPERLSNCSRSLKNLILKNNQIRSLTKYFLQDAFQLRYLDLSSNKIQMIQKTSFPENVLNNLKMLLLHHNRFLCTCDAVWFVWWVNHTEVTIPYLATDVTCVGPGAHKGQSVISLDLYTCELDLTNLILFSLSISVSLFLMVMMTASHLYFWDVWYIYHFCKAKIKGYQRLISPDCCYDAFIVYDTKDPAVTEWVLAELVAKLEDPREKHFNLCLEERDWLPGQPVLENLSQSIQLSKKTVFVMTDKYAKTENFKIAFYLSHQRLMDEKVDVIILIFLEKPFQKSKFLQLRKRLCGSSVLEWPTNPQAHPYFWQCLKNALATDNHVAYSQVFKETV
Method in brief: (§1)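 HEK293 cells stably expressing human TLR7 or TLR8, transiently transfected with SEAP reporter plasmid; medium replaced, SIMRA compounds added, 18 h incubation. Supernatant SEAP measured by QuantiBlue; expressed as fold increase in NF-κB activity over PBS control. Tabulated data at 50 μg/mL, representative of three independent experiments.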

[2] = target: T2, Toll-like receptor 8 (Homo sapiens) (UniProt Q9NR97); assay: Activation of human TLR8 expressed in HEK293XL assessed as induction of NF-kappaB activity by reporter gene assay; method in brief: as §1
T2 sequence (whole entry): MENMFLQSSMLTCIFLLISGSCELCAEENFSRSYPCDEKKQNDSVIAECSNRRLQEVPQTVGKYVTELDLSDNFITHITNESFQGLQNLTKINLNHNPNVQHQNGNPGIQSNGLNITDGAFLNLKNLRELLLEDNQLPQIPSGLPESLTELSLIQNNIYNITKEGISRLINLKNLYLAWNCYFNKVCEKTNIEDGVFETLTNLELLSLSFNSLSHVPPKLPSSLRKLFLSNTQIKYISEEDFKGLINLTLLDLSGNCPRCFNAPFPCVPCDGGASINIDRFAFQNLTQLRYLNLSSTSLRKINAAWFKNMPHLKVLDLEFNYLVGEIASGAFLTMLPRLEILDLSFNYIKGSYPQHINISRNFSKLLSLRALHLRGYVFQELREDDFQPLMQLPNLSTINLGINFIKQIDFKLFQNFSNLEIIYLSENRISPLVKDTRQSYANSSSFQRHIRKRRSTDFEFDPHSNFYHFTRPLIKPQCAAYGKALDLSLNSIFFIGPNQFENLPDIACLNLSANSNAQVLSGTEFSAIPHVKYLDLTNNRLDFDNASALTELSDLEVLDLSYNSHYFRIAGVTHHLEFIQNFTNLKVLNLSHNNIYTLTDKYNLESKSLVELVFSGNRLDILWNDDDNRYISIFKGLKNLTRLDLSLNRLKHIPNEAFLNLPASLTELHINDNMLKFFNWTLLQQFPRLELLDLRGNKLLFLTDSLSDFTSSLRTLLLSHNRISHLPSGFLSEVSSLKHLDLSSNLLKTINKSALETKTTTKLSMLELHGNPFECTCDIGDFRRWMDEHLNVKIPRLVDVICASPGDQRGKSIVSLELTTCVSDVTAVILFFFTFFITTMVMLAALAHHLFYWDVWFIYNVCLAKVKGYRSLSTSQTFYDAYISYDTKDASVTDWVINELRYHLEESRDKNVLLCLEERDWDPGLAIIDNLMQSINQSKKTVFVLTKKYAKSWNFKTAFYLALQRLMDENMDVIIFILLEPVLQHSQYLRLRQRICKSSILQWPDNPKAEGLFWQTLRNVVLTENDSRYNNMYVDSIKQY

[3] = organism: Homo sapiens; assay: Ratio of human TLR7 activity to human TLR8 activity
Method in brief: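 TLR7/TLR8 ratio computed from fold NF-κB (SEAP reporter) activation in HEK293 cells stably expressing human TLR7 versus TLR8, compounds at 50 μg/mL, 18 h exposure; representative of three independent experiments.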

Activity [1] | Activity [2] | Activity [3] | Structure (SMILES)
inactive | inactive | Dose-dependent effect | Nc1ccn([C@@H]2O[C@H](COP(=O)(S)O[C@H]3[C@@H](O)[C@H](n4cnc5c(N)ncnc54)O[C@@H]3CO)[C@@H](OP(=O)(S)OC[C@H]3O[C@@H](n4ccc(=O)[nH]c4=O)[C@H](O)[C@@H]3OP(=O)(S)OC[C@H]3O[C@@H](n4ccc(=O)[nH]c4=O)[C@H](O)[C@@H]3OP(=O)(S)OC[C@H]3O[C@@H](n4cnc5c(=O)[nH]c(N)nc54)[C@H](O)[C@@H]3OP(=O)(S)OC[C@H]3O[C@@H](n4cnc5c(N)ncnc54)[C@H](O)[C@@H]3OP(=O)(S)OC[C@H]3O[C@@H](n4ccc(N)nc4=O)[C@H](O)[C@@H]3OP(=O)(S)OC[C@H]3O[C@@H](n4cnc5c(=O)[nH]c(N)nc54)[C@H](O)[C@@H]3OP(=O)(S)OC[C@H]3O[C@@H](n4cnc5c(N)ncnc54)[C@H](O)[C@@H]3OP(=O)(S)OC[C@H]3O[C@@H](n4ccc(=O)[nH]c4=O)[C@H](O)[C@@H]3OP(=O)(S)OC[C@H]3O[C@@H](n4ccc(=O)[nH]c4=O)[C@H](O)[C@@H]3OP(=O)(S)OCC(O)COP(=O)(S)O[C@H]3[C@@H](O)[C@H](n4ccc(=O)[nH]c4=O)O[C@@H]3COP(=O)(S)O[C@H]3[C@@H](O)[C@H](n4ccc(=O)[nH]c4=O)O[C@@H]3COP(=O)(S)O[C@H]3[C@@H](O)[C@H](n4cnc5c(N)ncnc54)O[C@@H]3COP(=O)(S)O[C@H]3[C@@H](O)[C@H](n4cnc5c(=O)[nH]c(N)nc54)O[C@@H]3COP(=O)(S)O[C@H]3[C@@H](O)[C@H](n4ccc(N)nc4=O)O[C@@H]3COP(=O)(S)O[C@H]3[C@@H](O)[C@H](n4cnc5c(N)ncnc54)O[C@@H]3COP(=O)(S)O[C@H]3[C@@H](O)[C@H](n4cnc5c(=O)[nH]c(N)nc54)O[C@@H]3COP(=O)(S)O[C@H]3[C@@H](O)[C@H](n4ccc(=O)[nH]c4=O)O[C@@H]3COP(=O)(S)O[C@H]3[C@@H](O)[C@H](n4ccc(=O)[nH]c4=O)O[C@@H]3COP(=O)(S)O[C@H]3[C@@H](O)[C@H](n4ccc(N)nc4=O)O[C@@H]3COP(=O)(S)O[C@H]3[C@@H](O)[C@H](n4cnc5c(N)ncnc54)O[C@@H]3CO)[C@H]2O)c(=O)n1 (stereo partly specified)
inactive | inactive | Dose-dependent effect | Nc1ccn([C@@H]2O[C@H](COP(=O)(S)O[C@H]3[C@@H](O)[C@H](n4cnc5c(N)ncnc54)O[C@@H]3CO)[C@@H](OP(=O)(S)OC[C@H]3O[C@@H](n4ccc(=O)[nH]c4=O)[C@H](O)[C@@H]3OP(=O)(S)OC[C@H]3O[C@@H](n4ccc(=O)[nH]c4=O)[C@H](O)[C@@H]3OP(=O)(S)OC[C@H]3O[C@@H](n4ccc5c(=O)[nH]c(N)nc54)[C@H](O)[C@@H]3OP(=O)(S)OC[C@H]3O[C@@H](n4cnc5c(N)ncnc54)[C@H](O)[C@@H]3OP(=O)(S)OC[C@H]3O[C@@H](n4cnc5c(N)ncnc54)[C@H](O)[C@@H]3OP(=O)(S)OC[C@H]3O[C@@H](n4cnc5c(=O)[nH]c(N)nc54)[C@H](O)[C@@H]3OP(=O)(S)OC[C@H]3O[C@@H](n4ccc(N)nc4=O)[C@H](O)[C@@H]3OP(=O)(S)OC[C@H]3O[C@@H](n4ccc(=O)[nH]c4=O)[C@H](O)[C@@H]3OP(=O)(S)OC[C@H]3O[C@@H](n4ccc(=O)[nH]c4=O)[C@H](O)[C@@H]3OP(=O)(S)OCC(O)COP(=O)(S)O[C@H]3[C@@H](O)[C@H](n4ccc(=O)[nH]c4=O)O[C@@H]3COP(=O)(S)O[C@H]3[C@@H](O)[C@H](n4ccc(=O)[nH]c4=O)O[C@@H]3COP(=O)(S)O[C@H]3[C@@H](O)[C@H](n4ccc(N)nc4=O)O[C@@H]3COP(=O)(S)O[C@H]3[C@@H](O)[C@H](n4cnc5c(=O)[nH]c(N)nc54)O[C@@H]3COP(=O)(S)O[C@H]3[C@@H](O)[C@H](n4cnc5c(N)ncnc54)O[C@@H]3COP(=O)(S)O[C@H]3[C@@H](O)[C@H](n4cnc5c(N)ncnc54)O[C@@H]3COP(=O)(S)O[C@H]3[C@@H](O)[C@H](n4cnc5c(=O)[nH]c(N)nc54)O[C@@H]3COP(=O)(S)O[C@H]3[C@@H](O)[C@H](n4ccc(=O)[nH]c4=O)O[C@@H]3COP(=O)(S)O[C@H]3[C@@H](O)[C@H](n4ccc(=O)[nH]c4=O)O[C@@H]3COP(=O)(S)O[C@H]3[C@@H](O)[C@H](n4ccc(N)nc4=O)O[C@@H]3COP(=O)(S)O[C@H]3[C@@H](O)[C@H](n4cnc5c(N)ncnc54)O[C@@H]3CO)[C@H]2O)c(=O)n1 (stereo partly specified)
